Compounds with a hit are over-represented: about 2.3% of the library has one in this group of screens.
TRPC4 agonist: opens the mouse TRPC4 cation channel | Q9QUQ5 | 310,000 compounds, 0.49% hits | HEK293 TRPC4beta/mu-opioid, Fluo4 calcium fluorescence; hits give high values | B-score at 10 µM;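 active means B-score above 5 SD of library B-scores, and initial fluorescence ratio not above library mean plus 5 SD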;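 further: positive B-score marks a calcium rise read as TRPC4 activation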
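Assay system: HEK293 stable line with TRPC4beta plus mu-opioid receptor. Times: dye 45 min RT, read 110 s. Measured by: kinetic Fluo4 calcium fluorescence. Measure: B score of integrated ratio. Controls: assay buffer as low control, maximal DAMGO as high control.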
TRPC6 act: activates the mouse TRPC6 cation channel; Q61143; HEK293-TRPC6 membrane potential dye fluorescence; hits give high values; B-score at 10 µM; 310,000 compounds, 0.13% hits;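 active means B-score of the integrated fluorescence ratio above library mean plus 3 SD, and starting fluorescence ratio within library mean plus 5 SD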;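 further: higher score means more depolarization so channel activation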
Target sequence (Q61143 whole entry, looked up): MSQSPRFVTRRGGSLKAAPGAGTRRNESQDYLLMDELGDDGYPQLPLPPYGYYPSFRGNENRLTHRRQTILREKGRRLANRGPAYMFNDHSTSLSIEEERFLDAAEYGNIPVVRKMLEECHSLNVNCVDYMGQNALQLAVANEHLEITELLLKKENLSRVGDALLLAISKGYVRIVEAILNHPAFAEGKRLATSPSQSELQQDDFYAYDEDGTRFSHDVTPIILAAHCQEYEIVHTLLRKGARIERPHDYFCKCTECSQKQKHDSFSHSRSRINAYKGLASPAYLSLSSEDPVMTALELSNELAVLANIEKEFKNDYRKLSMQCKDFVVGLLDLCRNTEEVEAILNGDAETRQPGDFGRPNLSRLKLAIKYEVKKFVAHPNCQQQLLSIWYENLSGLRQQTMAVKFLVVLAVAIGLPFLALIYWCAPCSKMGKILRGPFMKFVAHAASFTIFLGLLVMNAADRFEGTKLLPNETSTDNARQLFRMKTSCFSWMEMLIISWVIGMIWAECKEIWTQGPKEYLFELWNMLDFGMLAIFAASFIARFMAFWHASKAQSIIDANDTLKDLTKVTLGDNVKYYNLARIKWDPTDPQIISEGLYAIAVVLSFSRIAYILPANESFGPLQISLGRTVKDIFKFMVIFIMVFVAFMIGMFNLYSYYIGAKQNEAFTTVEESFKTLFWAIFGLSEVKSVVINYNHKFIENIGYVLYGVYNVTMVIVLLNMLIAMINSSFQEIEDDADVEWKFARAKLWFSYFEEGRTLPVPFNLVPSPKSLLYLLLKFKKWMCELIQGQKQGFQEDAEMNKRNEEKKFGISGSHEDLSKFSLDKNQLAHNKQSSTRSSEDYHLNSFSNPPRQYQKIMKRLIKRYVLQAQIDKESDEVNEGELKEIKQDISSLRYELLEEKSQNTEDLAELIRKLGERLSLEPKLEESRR
TRPC6 inh: blocks the mouse TRPC6 cation channel. Q61143. 310,000 compounds, 1.1% hits. B-score at 10 µM. HEK293-TRPC6, membrane potential dye, ACh-evoked depolarization; hits give low values;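 active means B-score under library mean minus 3 SD, initial fluorescence not abnormally high, positive integrated signal ratio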;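 further: B-score derived from integrated fluorescence ratio over the kinetic read; more negative B-score means stronger inhibition of depolarization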
TRPC4 inh: blocks the mouse TRPC4 cation channel; B-score at 10 µM; AID 2247; HEK293 TRPC4beta/mu-opioid, DAMGO-evoked Fluo4 calcium flux; hits give low values; 300,000 compounds, 0.39% hits;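 active means B-score over 3 SD under the library average, no early fluorescence shift, positive overall ratio signal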
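Assay system: Stable TRPC4beta/mu-opioid receptor HEK293 cells | Reagent: DAMGO in two steps, submaximal then maximal | Compound dosing: Single concentration per test compound | Signal: Fluo4 Ca2+ flux fluorescence | Evaluation: Per-well B score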
TRPC4 PAM: allosterically enhances the mouse TRPC4 cation channel. Q9QUQ5. HEK293 TRPC4beta/mu-opioid, DAMGO EC20, Fluo-4 Ca2+ flux; hits give high values. B-score at 10 µM. 310,000 compounds, 0.42% hits;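 active means B-score of calcium response area above 5 SD of library B-scores, with initial fluorescence ratio within 5 SD of library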;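 further: B-score of integrated fluorescence ratio over time as area under calcium response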
* = called active by the depositor; i = inactive.

SMILES	TRPC4 agonist	TRPC6 act	TRPC6 inh	TRPC4 inh	TRPC4 PAM
CN(C)CCCOC(=O)c1sc2ccccc2c1Cl	i	i	i	i	i
CCn1c(CN2CCN(C(c3ccccc3)c3ccccc3)CC2)nc2c1c(=O)n(C)c(=O)n2C	i	i	i	i	17*
COc1ccc(N2CCN(CCNC(=O)c3ccc(NC(=O)C4CCCO4)cc3)CC2)cc1 (stereo unspecified)	i	i	i	i	i
CCOC(=O)c1oc2ccccc2c1NC(=O)CN1CCN(C)CC1	i	i	i	i	i
Cc1oc(C(C)(C)C)cc1C(=O)N1CCN(c2ncccc2C(F)(F)F)CC1	i	i	i	i	11*
Cc1ccc2c(c1)C1CC(C)(O2)N(c2cccc(C(=O)N3CCN(c4ccccn4)CC3)c2)C(=O)N1 (stereo unspecified)	i	i	i	i	i
Cc1ccccc1C(=O)NNC(=S)NC(=O)c1ccc(Cl)cc1Cl	249*	i	i	i	i
C#CC[N+]1(CC#Cc2cccc3ccccc23)CCOCC1	i	i	i	i	37*
COc1ccc(C2/C(=C(\O)c3cccc(OC)c3)C(=O)C(=O)N2c2ccccn2)cc1 (stereo unspecified)	i	i	i	i	i
C=CCNC(=O)c1ccc([N+](=O)[O-])c(Cl)c1	i	i	i	i	i
CC(C)C(=O)N1CCN(c2nc(-c3ccccc3)c3c(c2C#N)CCCC3)CC1	i	i	i	i	14*
c1ccc(Nc2nc(N3CCOCC3)nc(N3CCOCC3)n2)cc1	i	i	i	i	i
O=C(NCCCN1CCN(c2cccc(Cl)c2)CC1)C1CCC(=O)N1Cc1ccccc1Cl (stereo unspecified)	i	i	i	-6*	i
CCN(Cc1ccccc1)c1ccc(/C=N/NC(=S)NC(C)C)cc1	i	i	i	i	i
COc1ccc(CCC(C)NCCc2ccc(Cl)cc2Cl)cc1 (stereo unspecified)	i	i	i	i	i
CCCN(CCC)CCSc1nc(O)c(C(C)C)c(=O)[nH]1	i	i	i	i	12*
Cc1oc(-c2ccc(Cl)cc2)nc1CN1CCC(C(=O)NCC2CCCO2)CC1 (stereo unspecified)	i	i	i	i	i
CC1CCCCC1NS(=O)(=O)c1ccc(S(=O)(=O)N2CCCC2)cc1 (stereo unspecified)	i	i	i	i	49*
Cc1cc(OCCCCCN2CCCC2)ccc1Cl	i	i	i	i	i
COC(=O)C1=C(CS(=O)(=O)c2cc(Cl)ccc2OC)NC(=O)NC1c1ccc(O)c(OC)c1 (stereo unspecified)	i	i	i	i	i
Cn1c(=O)c2c(nc(N3CCOCC3)n2CCc2ccccc2)n(C)c1=O	i	i	i	i	i
COC(=O)[C@@]12CCCN1[C@H](c1ccc(-c3ccccc3)cc1)[C@@H]1C(=O)N(C)C(=O)[C@@H]12	i	i	i	i	i
CC1(C)COCN1S(=O)(=O)c1ccc(C(=O)Nc2nnc(-c3ccc(Cl)s3)o2)cc1	111*	i	i	-5*	i
COc1ccc(C(c2nnnn2C(C)(C)C)N2CCN(c3nc4ccccc4s3)CC2)cc1 (stereo unspecified)	i	i	i	i	i
Cc1[nH]c2ccccc2c(=O)c1CN1CCCCCC1	i	i	i	i	i
SMILES	TRPC4 agonist	TRPC6 act	TRPC6 inh	TRPC4 inh	TRPC4 PAM
Cc1ccc(OCC(=O)N/N=C2\CC(=O)CC(C)(C)C2)c(Br)c1	i	i	i	i	i
COc1ccc(-c2ccccc2NC(=O)C2CCCN(Cc3ccc(C)o3)C2)cc1 (stereo unspecified)	i	i	i	i	i
Cc1cc(OCCN2CCCC2)ccc1[N+](=O)[O-]	i	i	i	i	30*
C/C(=N\NC(=O)c1cc2ccccc2cc1O)c1ccccn1	53*	i	i	i	i
Cc1cccn2c(=O)c3cc(C(=O)NC4CCCCC4)c(=N)n(CCN4CCOCC4)c3nc12	i	i	i	i	i
O=C(c1c(O)c2ccccc2oc1=O)C1CCCCC1	i	i	i	i	i
CC(C)[C@H](NC(=O)N1c2ccccc2NC(=O)[C@@H]1C(C)C)C(=O)N1CCC[C@H]1C(=O)O	i	i	i	i	i
CCCCN(CC)CCNC(=O)Cn1cc2c(n1)-c1c(oc(C(=O)N3CCCC3)c1C)CC2	125*	i	i	i	i
CCCOP(=O)(c1ccc(N(C)C)cc1)C(O)c1c(Cl)cccc1Cl (stereo unspecified)	i	i	i	i	i
Cc1ccc(OCC(=O)NNC(=S)NC(=O)C2CCCCC2)c(C)c1	54*	i	i	i	i
CCN(CC)S(=O)(=O)c1cc(C(=O)NCCN2CCOCC2)ccc1Cl	i	i	i	i	i
Cc1cc(C)cc(N2CC34C=CC(O3)C(C(=O)OCC(=O)NCc3ccco3)C4C2=O)c1 (stereo unspecified)	i	i	i	i	i
CCCCS(=O)(=O)N1CCCC(C(=O)NCC2CCCO2)C1 (stereo unspecified)	85*	i	i	i	i
COc1cc(OC)c(OC)cc1CN(C)CCc1ccccn1	64*	i	i	i	i
CN(C)S(=O)(=O)c1ccc(Cl)c(C(=O)NC2CCN(Cc3ccccc3)C2)c1 (stereo unspecified)	i	i	i	i	19*
CCCCCOc1ccc(/C(C)=N/NC2=NCCN2)cc1	i	i	i	i	i
CCN1CCN(c2c(Cl)cccc2NC(=O)c2ccc([N+](=O)[O-])o2)CC1	i	i	-8.7*	i	i
CN1CCC(NC(=O)c2ccncc2)CC1	i	i	i	i	i
CCOCCCNCc1cn(-c2ccc(F)cc2F)nc1-c1ccccc1C	77*	i	i	i	i
O=C(Cc1ccccc1)c1c[nH]c(C(=O)NCCCN2CCOCC2)c1	i	i	i	i	i
COC(=O)CC(N)c1ccc(Br)cc1 (stereo unspecified)	i	i	i	i	i
C/C(=N\Nc1nc(-c2ccccn2)nc2ccccc12)c1ccc(F)cc1	i	i	i	i	i
C/C=C(\C)CN1CCC(n2nccc2NC(=O)CCc2ccccc2)CC1	46*	i	i	-6*	i
CCN1CCN(c2ncc(C(=O)Nc3cc(Cl)c(OC)cc3OC)c3ccccc23)CC1	61*	i	i	i	i
CCCc1ccc(OCc2ccc(C(=O)N3CCCC3)o2)cc1	i	i	i	i	26*
Cc1ccc(C(=O)NC(=S)NNC(=O)c2ccccc2)cc1	90*	i	i	i	i
CCN(CC)CCn1c(NS(=O)(=O)c2ccc(Cl)cc2)nc2ccccc21	65*	i	i	i	i
